# Calls of active or inactive are those of the source. The calls are words filed in the database; no cut-off is given here.
# Tests used:
# Proteus mirabilis = assay: Antibacterial activity against Proteus mirabilis CECT170 up to 40 ug/mL by broth microdilution method; type: functional, organism-based
# Method in brief: (§1)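 Compounds are dissolved in DMSO. The minimal inhibitory concentration is estimated by broth microdilution.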
# Bacillus subtilis = assay: Antibacterial activity against Bacillus subtilis CECT 39 up to 40 ug/mL by broth microdilution method; type: functional, organism-based; method in brief: as §1
# HEp-2 = assay: Cytotoxicity against human Hep2 cells after 48 hrs by MTT assay; type: functional, cell-based; settings: HEp-2, 48 h
# Method in brief: (§2)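 Monolayers are cultured in DMEM with 5% fetal calf serum and 1% penicillin-streptomycin at 37 °C, 5% CO2 and 90% humidity. Exponentially growing cells (2 × 10^4 cells/well) are exposed to a range of compound concentrations for 48 h at 37 °C. Viability is read by colorimetric MTT reduction.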
# Salmonella = assay: Antibacterial activity against Salmonella sp. CECT 456 up to 40 ug/mL by broth microdilution method; type: functional, organism-based; method in brief: as §1
# Priestia megaterium = assay: Antibacterial activity against Bacillus megaterium CECT 44 up to 40 ug/mL by broth microdilution method; type: functional, organism-based; method in brief: as §1
# Staphylococcus aureus = assay: Antibacterial activity against Staphylococcus aureus ATCC 6538 up to 40 ug/mL by broth microdilution method; type: functional, organism-based; method in brief: as §1
# [1] = tested on: Staphylococcus epidermidis; assay: Antibacterial activity against Staphylococcus epidermidis CECT 232 up to 40 ug/mL by broth microdilution method; type: functional, organism-based; method in brief: as §1
# Bacillus pumilus = assay: Antibacterial activity against Bacillus pumilus CECT 29 up to 40 ug/mL by broth microdilution method; type: functional, organism-based; method in brief: as §1
# Escherichia coli = assay: Antibacterial activity against Escherichia coli CECT 99 up to 40 ug/mL by broth microdilution method; type: functional, organism-based; method in brief: as §1
# [2] = tested on: Staphylococcus saprophyticus; assay: Antibacterial activity against Staphylococcus saprophyticus CECT 235 up to 40 ug/mL by broth microdilution method; type: functional, organism-based; method in brief: as §1
# Enterococcus faecalis = assay: Antibacterial activity against Enterococcus faecalis CECT 795 up to 40 ug/mL by broth microdilution method; type: functional, organism-based; method in brief: as §1
# Pseudomonas aeruginosa = assay: Antibacterial activity against Pseudomonas aeruginosa AK 958 up to 40 ug/mL by broth microdilution method; type: functional, organism-based; method in brief: as §1
# Bacillus cereus = assay: Antibacterial activity against Bacillus cereus CECT 496 up to 40 ug/mL by broth microdilution method; type: functional, organism-based; method in brief: as §1
# [3] = tested on: Mycolicibacterium smegmatis; assay: Antibacterial activity against Mycobacterium smegmatis CECT 3032 up to 40 ug/mL by broth microdilution method; type: functional, organism-based; method in brief: as §1
# Vero = assay: Cytotoxicity against african green monkey Vero cells after 48 hrs by MTT assay; type: cell-based; settings: Chlorocebus sabaeus; method in brief: as §2
# Candida albicans = assay: Antifungal activity against Candida albicans UBC1 up to 40 ug/mL by broth microdilution method; type: functional, organism-based
# Method in brief: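 The yeast is grown on Sabouraud agar at 37 °C. Compounds are dissolved in DMSO, and the minimal inhibitory concentration is estimated by broth microdilution.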
# HeLa = assay: Cytotoxicity against human HeLa cells after 48 hrs by MTT assay; type: functional, cell-based; method in brief: as §2
Structure (SMILES),Activity (Proteus mirabilis),Activity (Bacillus subtilis),IC50 (HEp-2) [µg/mL],Activity (Salmonella),Activity (Priestia megaterium),Activity (Staphylococcus aureus),Activity [1],Activity (Bacillus pumilus),Activity (Escherichia coli),Activity [2],Activity (Enterococcus faecalis),Activity (Pseudomonas aeruginosa),Activity (Bacillus cereus),Activity [3],IC50 (Vero) [µg/mL],Activity (Candida albicans),IC50 (HeLa) [µg/mL]
C=C(C)[C@@H]1CC[C@]2(C)CC[C@]3(C)[C@@H](CC[C@@H]4[C@@]5(C)[C@@H](O)C[C@@H](O)C(C)(C)[C@@H]5CC[C@]43C)[C@@H]12,inactive,inactive,> 10,inactive,inactive,inactive,inactive,inactive,inactive,inactive,inactive,inactive,inactive,inactive,> 10,inactive,> 10
C=C(C)[C@@H]1CC[C@]2(C)CC[C@]3(C)[C@@H](CC[C@@H]4[C@@]5(C)[C@H](O)CC(=O)C(C)(C)[C@@H]5CC[C@]43C)[C@@H]12 [GLOCHIDONOL],inactive,inactive,< 10,inactive,inactive,inactive,inactive,inactive,inactive,inactive,inactive,inactive,inactive,inactive,< 10,inactive,< 10
C=C(C)[C@@H]1CC[C@]2(C)CC[C@]3(C)[C@@H](CC[C@@H]4[C@@]5(C)[C@@H](O)C[C@H](O)C(C)(C)[C@@H]5CC[C@]43C)[C@@H]12 [GLOCHIDIOL],inactive,inactive,> 10,inactive,inactive,inactive,inactive,inactive,inactive,inactive,inactive,inactive,inactive,inactive,> 10,inactive,> 10
C=C(C)[C@@H]1CC[C@]2(C)CC[C@]3(C)[C@H](CC[C@@H]4[C@@]5(C)CCC(=O)C(C)(C)[C@@H]5CC[C@]43C)[C@@H]12 [LUPENONE],inactive,inactive,> 10,inactive,inactive,inactive,inactive,inactive,inactive,inactive,inactive,inactive,inactive,inactive,> 10,inactive,> 10
C=C(C)[C@@H]1CC[C@]2(C(=O)O)CC[C@]3(C)[C@H](CC[C@@H]4[C@@]5(C)CC[C@@H](O)C(C)(C)[C@@H]5CC[C@]43C)[C@@H]12 [EPIBETULINIC ACID],inactive,inactive,3.1,inactive,inactive,inactive,inactive,inactive,inactive,inactive,inactive,inactive,inactive,inactive,> 10,inactive,2.1
C=C(C)[C@@H]1CC[C@]2(CO)CC[C@]3(C)[C@H](CC[C@@H]4[C@@]5(C)CC[C@H](OC(=O)/C=C/c6ccc(O)c(O)c6)C(C)(C)[C@@H]5CC[C@]43C)[C@@H]12,inactive,inactive,> 10,inactive,inactive,inactive,inactive,inactive,inactive,inactive,inactive,inactive,inactive,inactive,> 10,inactive,> 10
C=C(C)[C@@H]1CC[C@]2(C)CC[C@]3(C)[C@H](CC[C@@H]4[C@@]5(C)CC[C@H](O)C(C)(C)[C@@H]5CC[C@]43C)[C@@H]12 [LUPEOL],inactive,inactive,> 10,inactive,inactive,inactive,inactive,inactive,inactive,inactive,inactive,inactive,inactive,inactive,> 10,inactive,> 10
C=C(C)[C@@H]1CC[C@]2(CO)CC[C@]3(C)[C@H](CC[C@@H]4[C@@]5(C)CCC(=O)C(C)(C)[C@@H]5CC[C@]43C)[C@@H]12 [BETULONE],inactive,inactive,> 10,inactive,inactive,inactive,inactive,inactive,inactive,inactive,inactive,inactive,inactive,inactive,> 10,inactive,> 10
C=C(C)[C@@H]1CC[C@]2(CO)CC[C@]3(C)[C@@H](CC[C@@H]4[C@@]5(C)CCC(=O)C(C)(C)[C@@H]5[C@H](O)C[C@]43C)[C@@H]12,inactive,inactive,> 10,inactive,inactive,inactive,inactive,inactive,inactive,inactive,inactive,inactive,inactive,inactive,> 10,inactive,> 10
C=C(C)[C@@H]1CC[C@]2(CO)CC[C@]3(C)[C@H](CC[C@@H]4[C@@]5(C)CC[C@H](O)C(C)(C)[C@@H]5[C@H](O)C[C@]43C)[C@@H]12,inactive,inactive,> 10,inactive,inactive,inactive,inactive,inactive,inactive,inactive,inactive,inactive,inactive,inactive,> 10,,> 10
C=C(C)[C@@H]1CC[C@]2(CO)CC[C@]3(C)[C@H](CC[C@@H]4[C@@]5(C)CC[C@H](O)C(C)(C)[C@@H]5CC[C@]43C)[C@@H]12 [BETULIN],inactive,inactive,> 10,inactive,inactive,inactive,inactive,inactive,inactive,inactive,inactive,inactive,inactive,inactive,> 10,inactive,> 10
C=C(C)[C@@H]1CC[C@]2(CO)CC[C@]3(C)[C@H](CC[C@@H]4[C@@]5(C)C=CC(=O)C(C)(C)[C@@H]5CC[C@]43C)[C@@H]12,inactive,inactive,> 10,inactive,inactive,inactive,inactive,inactive,inactive,inactive,inactive,inactive,inactive,inactive,> 10,,> 10

# Source: ChEMBL document CHEMBL1158804, “Lupane triterpenoids from Maytenus species” (J Nat Prod, 2005)
